The text below walks through data of ChEMBL document CHEMBL3797168 (J Med Chem, 2016).

pEC50, pKi: −log10 of the molar value. Calls of active or inactive are those of the source. Bounds are passed on as bounds.

Assay [1] deals with T1, Adenosine receptor A3 (Homo sapiens, UniProt P0DMS8).
T1 sequence (P0DMS8 whole entry): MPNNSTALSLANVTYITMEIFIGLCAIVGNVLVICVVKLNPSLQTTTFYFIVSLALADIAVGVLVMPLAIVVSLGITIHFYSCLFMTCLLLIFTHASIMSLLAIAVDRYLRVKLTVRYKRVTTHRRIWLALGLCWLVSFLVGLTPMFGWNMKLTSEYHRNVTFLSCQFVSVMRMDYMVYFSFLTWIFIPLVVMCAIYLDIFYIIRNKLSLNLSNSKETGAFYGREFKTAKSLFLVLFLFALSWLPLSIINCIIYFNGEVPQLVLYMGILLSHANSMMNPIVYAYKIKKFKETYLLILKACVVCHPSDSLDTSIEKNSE
Briefly: Displacement of [125I]N6-(4-amino-3-iodobenzyl)adenosine-5'-N-methyl-uronamide from human adenosine A3 receptor expressed in CHO cell membranes incubated for 60 mins by liquid scintillation counting analysis. Background: Loss of bound radioactivity is the signal in a displacement assay; it reports binding, not function.

The target in assay [2] is T2, Adenosine receptor A1 (Homo sapiens, UniProt P30542).
T2 sequence (P30542 whole entry): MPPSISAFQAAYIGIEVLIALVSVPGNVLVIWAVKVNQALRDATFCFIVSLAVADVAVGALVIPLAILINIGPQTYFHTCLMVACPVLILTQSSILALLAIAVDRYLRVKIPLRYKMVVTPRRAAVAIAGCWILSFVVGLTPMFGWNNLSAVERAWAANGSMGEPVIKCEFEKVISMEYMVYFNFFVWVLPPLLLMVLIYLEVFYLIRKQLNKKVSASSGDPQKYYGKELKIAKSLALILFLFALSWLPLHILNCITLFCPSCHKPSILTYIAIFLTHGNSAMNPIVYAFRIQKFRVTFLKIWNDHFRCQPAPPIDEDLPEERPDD
Put plainly: Displacement of [3H]N6-R-phenylisopropyladenosine from human adenosine A1 receptor expressed in CHO cell membranes incubated for 60 mins by liquid scintillation counting analysis.

For assay [3], the target named is Adenosine receptor A2a (Homo sapiens) (UniProt P29274). Briefly: Displacement of [3H]2-[p-(2-carboxyethyl)phenyl-ethylamino]-5'-N-ethylcarboxamido-adenosine from human adenosine A2A receptor expressed in HEK293 cell membranes at 10 uM incubated for 60 mins by liquid scintillation counting analysis.
The target of assay [4] is T3, Adenosine receptor A1 (Homo sapiens) (UniProt P30542).
T3 sequence (whole entry): T2 sequence (P30542 whole entry)
Briefly: Displacement of [3H]N6-R-phenylisopropyladenosine from human adenosine A1 receptor expressed in CHO cell membranes at 10 uM incubated for 60 mins by liquid scintillation counting analysis.

The test system of assay [5] is Mus musculus. Briefly: Antineuropathic pain activity in mouse chronic constriction injury model assessed as protection against mechanoallodynia at 3 micromol/kg administered as oral gavage on day 7. It is filed as functional, organism-based. The gist of the method:
(§1)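 Mice underwent sciatic nerve ligation (Bennett method). On day 7, at peak pain, they were dosed by oral gavage at 3 µmol/kg, n=3. Vehicle was 10% DMSO in 0.5% methylcellulose, diluted from a 5 mM DMSO stock. Ipsilateral hind paw withdrawal threshold (g) was followed over time. Experimenters were blinded.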

Assay [6] deals with Sodium-dependent dopamine transporter (Homo sapiens) (UniProt Q01959). Briefly: Increase in [3H]methyl (1R,2S,3S)-3-(4-fluorophenyl)-8-methyl-8-azabicyclo[3.2.1]octane-2-carboxylate binding to recombinant human DAT expressed in HEK293 cells at 10 uM by PDSP assay. The class given is cell-based.
The target of assay [7] is T1, Adenosine receptor A3. Put plainly: Agonist activity at recombinant human adenosine A3 receptor expressed in CHO cells assessed as inhibition of forskolin-stimulated cAMP accumulation preincubated for 30 mins followed by forsolkin addition measured after 15 mins by immunoassay. The class given is cell-based. In general terms: Changes in cAMP serve as a functional read-out for many G protein-coupled receptors.

Assay [8] deals with T4, Adenosine receptor A3 (Mus musculus, UniProt Q61618).
T4 sequence (Q61618 whole entry): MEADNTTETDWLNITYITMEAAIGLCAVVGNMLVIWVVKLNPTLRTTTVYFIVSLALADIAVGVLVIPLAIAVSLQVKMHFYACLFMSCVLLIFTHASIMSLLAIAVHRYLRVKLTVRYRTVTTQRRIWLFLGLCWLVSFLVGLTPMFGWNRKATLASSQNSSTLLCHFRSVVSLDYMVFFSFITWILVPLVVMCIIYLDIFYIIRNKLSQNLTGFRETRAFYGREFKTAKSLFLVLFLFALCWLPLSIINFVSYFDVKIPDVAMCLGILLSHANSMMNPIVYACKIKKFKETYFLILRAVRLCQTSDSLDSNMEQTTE
Briefly: Displacement of [125I]N6-(4-amino-3-iodobenzyl)adenosine-5'-Nmethyluronamide from mouse adenosine A3 receptor expressed in HEK293 cell membranes incubated for 60 mins by liquid scintillation counting analysis.

Assay [9] concerns Mus musculus. Put plainly: Antineuropathic pain activity in mouse chronic constriction injury model assessed as time duration showing protection against mechanoallodynia at 3 micromol/kg administered as oral gavage on day 7. The class given is functional. The method in brief:
as §1

The test system of assay [10] is Mus musculus. Put plainly: Antineuropathic pain activity in mouse chronic constriction injury model assessed as protection against mechanoallodynia at 3 micromol/kg administered as oral gavage on day 7 measured at 3 hrs. The class given is functional. The gist of the method:
as §1

Assay [11] relates to Mus musculus. Put plainly: Antineuropathic pain activity in mouse chronic constriction injury model assessed as protection against mechanoallodynia at 3 micromol/kg administered as oral gavage on day 7 measured at 1 hr. The class given is functional. The method in brief:
as §1

Assay [12] addresses T4, Adenosine receptor A3. Briefly: Agonist activity at mouse adenosine A3 receptor expressed in HEK293 cell membranes assessed as inhibition of forskolin-stimulated cAMP accumulation preincubated for 30 mins followed by forsolkin addition measured after 15 mins by immunoassay. The class given is functional, cell-based.
Assay [13] deals with Delta-type opioid receptor (Homo sapiens, UniProt P41143).
Sequence of Delta-type opioid receptor (P41143 whole entry): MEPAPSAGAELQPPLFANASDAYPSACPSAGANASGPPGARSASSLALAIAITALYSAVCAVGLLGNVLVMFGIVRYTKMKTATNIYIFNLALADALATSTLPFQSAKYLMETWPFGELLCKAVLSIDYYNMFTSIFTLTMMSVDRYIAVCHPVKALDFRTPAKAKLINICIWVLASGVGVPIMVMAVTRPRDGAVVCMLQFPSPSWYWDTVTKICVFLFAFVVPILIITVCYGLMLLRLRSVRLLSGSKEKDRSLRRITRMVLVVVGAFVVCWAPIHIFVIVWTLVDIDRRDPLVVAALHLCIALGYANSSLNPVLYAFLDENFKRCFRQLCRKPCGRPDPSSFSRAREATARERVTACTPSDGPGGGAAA

Sequence of Adenosine receptor A2a (Homo sapiens) (P29274 whole entry): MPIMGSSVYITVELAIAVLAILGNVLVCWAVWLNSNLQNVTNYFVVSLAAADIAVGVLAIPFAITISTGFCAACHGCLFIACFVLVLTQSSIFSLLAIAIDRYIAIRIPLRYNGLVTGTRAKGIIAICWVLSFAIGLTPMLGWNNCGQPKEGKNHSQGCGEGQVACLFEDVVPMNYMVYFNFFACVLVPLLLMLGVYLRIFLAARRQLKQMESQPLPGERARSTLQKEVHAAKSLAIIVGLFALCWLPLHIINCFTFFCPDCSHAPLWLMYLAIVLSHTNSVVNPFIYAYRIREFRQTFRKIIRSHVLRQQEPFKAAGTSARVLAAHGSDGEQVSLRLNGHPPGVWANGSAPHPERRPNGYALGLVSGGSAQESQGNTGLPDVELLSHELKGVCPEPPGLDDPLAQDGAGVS
Sequence of Sodium-dependent dopamine transporter (Homo sapiens) (Q01959 whole entry): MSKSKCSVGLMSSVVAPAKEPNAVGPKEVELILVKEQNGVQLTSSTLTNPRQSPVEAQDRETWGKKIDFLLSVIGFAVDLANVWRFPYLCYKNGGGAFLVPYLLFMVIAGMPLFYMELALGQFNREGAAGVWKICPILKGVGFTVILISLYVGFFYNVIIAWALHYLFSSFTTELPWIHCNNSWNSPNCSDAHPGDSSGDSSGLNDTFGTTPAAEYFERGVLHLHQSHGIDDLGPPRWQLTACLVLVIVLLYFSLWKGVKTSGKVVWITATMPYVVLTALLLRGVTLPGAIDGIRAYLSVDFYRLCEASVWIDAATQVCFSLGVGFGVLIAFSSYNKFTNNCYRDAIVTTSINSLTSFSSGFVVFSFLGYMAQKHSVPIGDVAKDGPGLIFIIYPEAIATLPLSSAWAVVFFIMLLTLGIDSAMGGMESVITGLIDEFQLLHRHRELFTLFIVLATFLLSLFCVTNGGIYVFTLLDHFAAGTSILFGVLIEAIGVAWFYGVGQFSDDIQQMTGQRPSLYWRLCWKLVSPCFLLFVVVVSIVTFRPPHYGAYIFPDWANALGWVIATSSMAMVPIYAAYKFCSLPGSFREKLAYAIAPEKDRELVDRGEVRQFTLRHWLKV

In general, pKi refers to the negative decadic logarithm of the Ki, by convention in mol/L. The term inhibition denotes the drop in the measured response relative to a control, in per cent. `CNC(=O)[C@@]12C[C@@H]1[C@@H](n1cnc3c(C)nc(C#Cc4ccc(F)c(F)c4)nc31)[C@H](O)[C@@H]2O`: the values for the pKi in assay [1] and in assay [2] were 7.01 and 5.27, respectively. The inhibition in assay [3] was found to be 14%.

Regarding `CNC(=O)[C@@]12C[C@@H]1[C@@H](n1cnc3cnc(NC)nc31)[C@H](O)[C@@H]2O`, the pKi in [1] was 6.22. Also, the inhibition in assay [3] is less than 10%; in assay [4], 17%.

For the compound `CNC(=O)[C@@]12C[C@@H]1[C@@H](n1cnc3c(C)nc(C#Cc4ccccc4)nc31)[C@H](O)[C@@H]2O`, in assay [5], the outcome was Active. The inhibition in [3] was 34%; in [4], 15%. In addition, the Activity in assay [6] came to 200%.

`CNC(=O)[C@@]12C[C@@H]1[C@@H](n1cnc3cnc(C#Cc4ccc(F)c(F)c4)nc31)[C@H](O)[C@@H]2O`: in [1], the pKi is 6.91. Moreover, the inhibition in assay [3] was 12%; in [4] it was 17%.

As for `CNC(=O)[C@@]12C[C@@H]1[C@@H](n1cnc3c(NC)nc(C#Cc4ccccc4)nc31)[C@H](O)[C@@H]2O`, the result in [5] was Active.

`CNC(=O)[C@@]12C[C@@H]1[C@@H](n1cnc3cnc(/C=C(\O)c4cnccn4)nc31)[C@H](O)[C@@H]2O` gave a negative-log Ki (pKi) in [1] of 5.83. For the same compound, the figures for the inhibition in assay [3] and in assay [4] were 20% and 14%, respectively.

In general, pEC50 refers to the negative decadic logarithm of the EC50, by convention in mol/L. With `CNC(=O)[C@@]12C[C@@H]1[C@@H](n1cnc3cnc(C#Cc4ccc(Cl)s4)nc31)[C@H](O)[C@@H]2O`, the negative logarithm of the Ki (pKi) was 7.22 in [1] and 6.40 in [8]. Moreover, in assay [7], the pEC50 is 7.57. Besides, the inhibition was 18% in [3] and less than 10% in assay [4]. The Time in [9] is 5 h.

Turning to `CNC(=O)[C@@]12C[C@@H]1[C@@H](n1cnc3c(C)nc(C#Cc4ccc(C(C)(C)C)cc4)nc31)[C@H](O)[C@@H]2O`, the inhibition was 15% in assay [3] and 16% in assay [4].

Compound `CNC(=O)[C@@]12C[C@@H]1[C@@H](n1cnc3c(/C=C(\O)c4ccccc4Cl)nc(C#Cc4ccccc4Cl)nc31)[C@H](O)[C@@H]2O` gave a pKi in assay [1] of 6.29. Besides, the inhibition in [3] came to 21%; in [4], 28%.

Turning to `CNC(=O)[C@@]12C[C@@H]1[C@@H](n1cnc3c(C)nc(C#Cc4cnccn4)nc31)[C@H](O)[C@@H]2O`, the inhibition in assay [3] worked out at 17%; in [4] it was 15%.

As for `CNC(=O)[C@@]12C[C@@H]1[C@@H](n1cnc3c(NCc4cccc(Cl)c4)nc(C#Cc4ccc(F)c(F)c4)nc31)[C@H](O)[C@@H]2O`, the Activity amounted to 23.7% in [10] and 100% in [11].

On to `CNC(=O)[C@@]12C[C@@H]1[C@@H](n1cnc3c(OC)nc(C#Cc4ccc(Cl)s4)nc31)[C@H](O)[C@@H]2O`, for which the pKi in assay [2] was 6.10. For the same compound, the inhibition in [3] amounted to 27%.

For `CNC(=O)[C@@]12C[C@@H]1[C@@H](n1cnc3c(/C=C(\O)c4ccc(C(C)(C)C)cc4)nc(C#Cc4ccc(C(C)(C)C)cc4)nc31)[C@H](O)[C@@H]2O`, in assay [1], the pKi is 7.03. In addition, the inhibition in [3] came out at 19%; in [4], 24%.

In turn, `CNC(=O)[C@@]12C[C@@H]1[C@@H](n1cnc3c(/C=C(\O)c4ccccc4)nc(Cl)nc31)[C@H](O)[C@@H]2O` showed a pKi in assay [1] of 5.94. The inhibition amounted to 24% in assay [3] and 30% in assay [4].

For `CNC(=O)[C@@]12C[C@@H]1[C@@H](n1cnc3c(/C=C(\O)c4ccccc4)nc(C#Cc4ccccc4)nc31)[C@H](O)[C@@H]2O`, in assay [5], the result was Active. Also, the pKi in assay [1] is 7.11; in [8] it was 6.87. Moreover, the inhibition in [3] and in assay [4] was 16% in each case. Besides, the pEC50 in assay [12] was 8.31.

`CNC(=O)[C@@]12C[C@@H]1[C@@H](n1cnc3c(C)nc(C#Cc4ccc(Cl)s4)nc31)[C@H](O)[C@@H]2O`: the result in [5] was Active. In addition, the pKi is 7.37 in assay [1], 5.24 in [13] and 6.14 in assay [8]. In assay [7], the pEC50 was 7.90. For the same compound, the inhibition in assay [3] is 12%; in assay [4], less than 10%.
